In the array DNA melting data of Ke et al. (doi:10.1101/2024.01.08.574731) one finds Tm and folding enthalpy data, which are given here for 30 sequences.

Series [1] in a line: melting temperature; fluorescence melt of hairpins on a sequencing array, two-state fit, raised by 9.35 °C to match UV melts. The settings on record: sodium 0.088 M. A digest of the protocol:
(§1)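 Two-state fits, bootstrapped, provided melting temperature and folding enthalpy from Cy3 fluorescence normalised to pre-quench Cy3 and to control constructs. Library hairpins with annealed Cy3 and quencher oligos were imaged on a sequenced MiSeq flow cell in 50 mM Na-HEPES pH 8.0, 25 mM NaCl, at 2.5 °C intervals up to 60 °C. Four replicates were combined with inverse-variance weighting. A 9.35 °C upward shift was applied to fitted temperatures to match UV melts.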

The nature of series [2]: folding enthalpy; higher = less favourable; fluorescence melt of hairpins on a sequencing array, two-state fit. The note with it: sodium 0.088 M. In short, it runs like this:
as §1

For the sequence CGTCGGCGGAAACGCACG (((..(((....)))))), in series [1], the Tm was determined as 46.1 °C. In addition, in series [2], the folding enthalpy is -18.3 kcal/mol.

In the case of GAGACCGAAAGGTGCTC ((((((....))).))), the Tm in series [1] amounted to 46.9 °C. For the same sequence, the folding enthalpy in series [2] is -21.4 kcal/mol.

Turning to GCAGAGCCGAAAGGCTGC (((..(((....)))))), the Tm in series [1] stood at 52.9 °C. Besides, the folding enthalpy in series [2] is -13.8 kcal/mol.

GGGCCCGAAAGGGATCCC ((((((....)))..))): the Tm in series [1] amounted to 56.6 °C. Besides, the folding enthalpy in series [2] is -14.9 kcal/mol.

With GGATAGCGAAAGCTTCC (((.(((....)))))), the Tm in series [1] amounted to 48.1 °C. Further, the folding enthalpy in series [2] was -19 kcal/mol.

For GTCTCGGGAAACCGAGGC (.(((((....))))).), the Tm in series [1] turned out to be 57.6 °C. Besides, in series [2], the folding enthalpy is -29 kcal/mol.

On to GATCTCATGAGAGATC ((((((....)))))), for which, in series [1], the Tm was determined as 54.2 °C. The folding enthalpy in series [2] is -32 kcal/mol.

Turning to GTAGCACGAAAGTGATAC (((.(((....))).))), the Tm in series [1] came out at 58.4 °C. The folding enthalpy in series [2] was -39 kcal/mol.

As for CGCGCGGAAACGCCTGCG ((((((....)))..))), in series [1], the Tm was determined as 46.8 °C. Further, the folding enthalpy in series [2] was -17.2 kcal/mol.

For GCAACCGAAAGGTATGC ((((((....))).))), in series [1], the Tm stood at 50.3 °C. For the same sequence, in series [2], the folding enthalpy is -26.4 kcal/mol.

Consider GTGATGTCGAAAGACCAC (((..(((....)))))), for which the Tm in series [1] came out at 40.4 °C. The folding enthalpy in series [2] is -15 kcal/mol.

Consider GCGAGAGGTCGC ((((....)))), for which the Tm in series [1] was 50.9 °C. In addition, in series [2], the folding enthalpy is -8.36 kcal/mol.

Take GTTGCTGGAAACGGTAAC (((.(.(....).).))): in series [1], the Tm stood at 33.7 °C. The folding enthalpy in series [2] was -16.4 kcal/mol.

For GCCTTGCGAAAGCAGCGC ((..(((....)))..)), in series [1], the Tm stood at 52.9 °C. In series [2], the folding enthalpy is -14.6 kcal/mol.

GCTGCCGAAAGGCCAGC ((((((....))).))): the Tm in series [1] turned out to be 61.5 °C. Also, the folding enthalpy in series [2] was -24.4 kcal/mol.

GGAAGTGGAAACATTTCC ((((.((....)).)))): the Tm in series [1] was 40.3 °C. In series [2], the folding enthalpy is -27.9 kcal/mol.

As for GTCAACGAAAGTTCAGAC ((((((....)))..))), the Tm in series [1] is 28.3 °C. The folding enthalpy in series [2] was -11.4 kcal/mol.

Take GATCCCTAACGGGATC ((((((....)))))): in series [1], the Tm was 57.6 °C. The folding enthalpy in series [2] is -39.7 kcal/mol.

As to GCGCATGGAAACACGCAC (.((.((....)).)).), the Tm in series [1] was found to be 29 °C. For the same sequence, the folding enthalpy in series [2] is -13.8 kcal/mol.

Consider GATCTCACCGGAGATC ((((((....)))))), for which, in series [1], the Tm came out at 52.2 °C. Besides, in series [2], the folding enthalpy is -43.9 kcal/mol.

With GGGCGACGAAAGTCACCC (((.(((....))).))), in series [1], the Tm worked out at 61.8 °C. Also, the folding enthalpy in series [2] is -43.3 kcal/mol.

Turning to GATTTGGGAAACCGAATC ((((.((....)).)))), the Tm in series [1] is 44.5 °C. Also, the folding enthalpy in series [2] was -31.1 kcal/mol.

With GCGGTCACGAAAGTGCGC (((..(((....)))))), the Tm in series [1] was found to be 52.1 °C. In addition, the folding enthalpy in series [2] is -29.4 kcal/mol.

GATCCGAGAGCGGATC ((((((....)))))): the Tm in series [1] was 54.6 °C. Further, in series [2], the folding enthalpy was -38.3 kcal/mol.

Regarding GTTTTAACGAAAGTTAAC (((..(((....)))))), in series [1], the Tm worked out at 27 °C. Besides, in series [2], the folding enthalpy is -14.7 kcal/mol.

For the sequence GCGTGGCGAAAGCCCCGC (((.(((....))).))), the Tm in series [1] was determined as 67.6 °C. Also, in series [2], the folding enthalpy is -29.3 kcal/mol.

Turning to GTGCTCGAAAGAGACAC ((((((....))).))), the Tm in series [1] was 47.3 °C. Besides, the folding enthalpy in series [2] is -22.4 kcal/mol.

Consider GATCAAGTCTTTGATC ((((((....)))))), for which the Tm in series [1] amounted to 48.9 °C. The folding enthalpy in series [2] is -43.8 kcal/mol.

GTAAGAGCGAAAGCTTAC (((..(((....)))))): in series [1], the Tm was 33.5 °C. The folding enthalpy in series [2] is -14.9 kcal/mol.

On to GTGGCAGGAAACTGCTGC (..((((....))))..), for which the Tm in series [1] turned out to be 44.2 °C. The folding enthalpy in series [2] was -17.4 kcal/mol.
